Measurements from ChEMBL document CHEMBL1125843, “Electron-deficient isoalloxazines: model systems for disulfide prodrug formation” (J Med Chem, 1991).

How the values were obtained:
Assay type in all cases: ADME
[1] = General acid and general base rate constant (10e4kA-) required for the formation of m-nitrothiophenol disulfide.
Procedure, shortened: (§1)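 Isoalloxazine-catalyzed oxidation of m-nitrothiophenol to its disulfide was quantified by HPLC in phosphate buffer (0.08-0.4 M, pH 7-9) with ionic strength held at 0.4 M (KCl). Isoalloxazine stocks in dry methanol/dichloromethane were diluted into aqueous-methanolic reactions. At fixed pH, k_obs/[mNTP] was plotted against buffer base fraction. The slopes were then plotted against [AH]/[A−] to give k_AH (slope) and k_A− (intercept). Values are the mean of two determinations.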

[2] = […] rate constant (10e7kAH) required for the formation of m-nitrothiophenol disulfide.; procedure, shortened: as §1
[3] = Spontaneous rate constant (10e6 ko) required for the formation of m-nitrothiophenol disulfide.; procedure, shortened: as §1

Row | kA- [1] [M⁻¹ s⁻¹] | kAH [2] [M⁻¹ s⁻¹] | k'o [3] [M⁻¹ s⁻¹] | SMILES
1 | 2.3 | 131.7 | 4.6 | Cn1c2nc(=O)n(CCCCCCCCS)c(=O)c-2nc2ccc(C#N)cc21
2 | 0.1 | 6.8 | 3 | O=c1nc2n(-c3ccccc3)c3ccccc3nc-2c(=O)n1CCCCCCCCS
